Assays:
Canis familiaris [1] = test: Drug metabolism in beagle dog assessed as fraction of compound hydrolysis to R-138727 formation in intestine at 1 mg/kg, intraduodenal; type: ADME, organism-based, Canis lupus familiaris; design: dose 1 mg/kg, route intraduodenal; details: in vivo, other
Outline: (§1)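 Male beagle dogs (n = 6, 9–12 kg) with portal- and hepatic-vein cannulas, fasted about 19 h, got 1 mg/kg intraduodenally in 5% N,N-dimethylacetamide–95% PEG 400. Portal, hepatic and jugular blood was drawn into heparin at 1–120 min. Plasma was precipitated with acetonitrile (phenacetin internal standard) and analysed by LC-MS/MS in MRM mode. AUC0–2h was by trapezoidal noncompartmental analysis, mean ± S.D.; availability fractions were calculated from these AUCs.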

Canis familiaris [2] = test: Drug metabolism in beagle dog assessed as R-138727 formation in liver at 1 mg/kg, intraduodenal; type: ADME, organism-based, Canis lupus familiaris; design: dose 1 mg/kg, route intraduodenal; details: in vivo, other; outline: as §1
Canis familiaris [3] = test: Drug metabolism in beagle dog assessed as product of fraction of intestinal absorption and fraction of compound hydrolysis to R-138727 formation in intestine at 1 mg/kg, intraduodenal; type: ADME, organism-based, Canis lupus familiaris; design: dose 1 mg/kg, route intraduodenal; details: in vivo, other; outline: as §1
Canis familiaris [4] = test: Drug metabolism in beagle dog assessed as fraction of compound hydrolysis to R-95913 formation in intestine at 1 mg/kg, intraduodenal; type: ADME, organism-based, Canis lupus familiaris; design: dose 1 mg/kg, route intraduodenal; details: in vivo, other; outline: as §1
Canis familiaris [5] = test: Drug metabolism in beagle dog assessed as R-95913 formation in liver at 1 mg/kg, intraduodenal; type: ADME, organism-based, Canis lupus familiaris; design: dose 1 mg/kg, route intraduodenal; details: in vivo, other; outline: as §1
Canis familiaris [6] = test: Drug metabolism in beagle dog assessed as fraction of R-95913 hydrolysis to R-138727 formation at 1 mg/kg, intraduodenal; type: ADME, organism-based, Canis lupus familiaris; design: dose 1 mg/kg, route intraduodenal; details: in vivo, other; outline: as §1
Canis familiaris [7] = test: Drug metabolism in beagle dog assessed as product of fraction of intestinal absorption and fraction of compound hydrolysis to R-95913 formation in intestine at 1 mg/kg, intraduodenal; type: ADME, organism-based, Canis lupus familiaris; design: dose 1 mg/kg, route intraduodenal; details: in vivo, other; outline: as §1
[8] = Drug metabolism in human intestinal microsomes assessed as R-138727 formation at 1.6 to 200 uM after 15 mins incubation; type: ADME, Intestine, Microsome; details: 0.25 h
Outline: (§2)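 Preincubated 5 min at 37°C, then R-95913 added (1.6–200 μM final) and incubated 15 min at 37°C, in triplicate. Stopped with methoxyphenacyl bromide and internal standard in acetonitrile, solid-phase extracted, and analysed by HPLC. Michaelis-Menten fit, CLint = Vmax/Km.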

[9] = Drug metabolism in dog intestinal microsomes assessed as R-138727 formation at 1.6 to 200 uM after 15 mins incubation; type: ADME, Canis lupus familiaris, Intestine, Microsome; details: 0.25 h; outline: as §2
Liver microsome [10] = test: Intrinsic clearance in human liver microsomes assessed as R-138727 formation at 1.6 to 200 uM measured per protein after 15 mins incubation; type: ADME; details: 0.25 h
[11] = Drug metabolism in human intestinal microsomes assessed as R-138727 formation measured per protein at 1.6 to 200 uM after 15 mins incubation; type: ADME, Intestine, Microsome; details: 0.25 h; outline: as §2
Liver microsome [12] = test: Drug metabolism in human liver microsomes assessed as R-138727 formation at 1.6 to 200 uM after 15 mins incubation; type: ADME; details: 0.25 h
Liver microsome [13] = test: Intrinsic clearance in dog liver microsomes assessed as R-138727 formation measured per protein at 1.6 to 200 uM after 15 mins incubation; type: ADME, Canis lupus familiaris; details: 0.25 h
Outline: (§3)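 Microsomes (1 mg protein/ml; dog intestinal, dog liver or human intestinal) in 43 mM potassium phosphate pH 7.4 with an NADPH-generating system and 5 mM glutathione, in triplicate. After 5 min preincubation at 37°C, R-95913 (1.6–200 µM final) was added for 15 min at 37°C. Product was derivatised with methoxyphenacyl bromide, extracted by SPE and measured by HPLC. Michaelis–Menten fit; CLint = Vmax/Km.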

[14] = Intrinsic clearance in dog intestinal microsomes assessed as R-138727 formation measured per protein at 1.6 to 200 uM after 15 mins incubation; type: ADME, Canis lupus familiaris, Intestine, Microsome; details: 0.25 h; outline: as §3
Liver microsome [15] = test: Drug metabolism in human liver microsomes assessed as R-138727 formation at 1.6 to 200 uM measured per protein after 15 mins incubation; type: ADME; details: 0.25 h
Liver microsome [16] = test: Drug metabolism in dog liver microsomes assessed as R-138727 formation at 1.6 to 200 uM after 15 mins incubation; type: ADME, Canis lupus familiaris; details: 0.25 h; outline: as §2
[17] = Intrinsic clearance in human intestinal microsomes assessed as R-138727 formation measured per protein at 1.6 to 200 uM after 15 mins incubation; type: ADME, Intestine, Microsome; details: 0.25 h; outline: as §3
Liver microsome [18] = test: Drug metabolism in dog liver microsomes assessed as R-138727 formation measured per protein at 1.6 to 200 uM after 15 mins incubation; type: ADME, Canis lupus familiaris; details: 0.25 h; outline: as §2
[19] = Drug metabolism in dog intestinal microsomes assessed as R-138727 formation measured per protein at 1.6 to 200 uM after 15 mins incubation; type: ADME, Canis lupus familiaris, Intestine, Microsome; details: 0.25 h; outline: as §2

| Fm (Canis familiaris [1]) | Fm (Canis familiaris [2]) | Fm (Canis familiaris [3]) | Fm (Canis familiaris [4]) | Fm (Canis familiaris [5]) | Fm (Canis familiaris [6]) | Fm (Canis familiaris [7]) | Km [8] [µM] | Km [9] [µM] | CLH (Liver microsome [10]) [µL/min/mg] | Vmax [11] [pmol/min/mg] | Km (Liver microsome [12]) [µM] | CLint (Liver microsome [13]) [µL/min/mg] | CL [14] [µL/min/mg] | Vmax (Liver microsome [15]) [pmol/min/mg] | Km (Liver microsome [16]) [µM] | CL [17] [µL/min/mg] | Vmax (Liver microsome [18]) [pmol/min/mg] | Vmax [19] [pmol/min/mg] | SMILES |
| --- | --- | --- | --- | --- | --- | --- | --- | --- | --- | --- | --- | --- | --- | --- | --- | --- | --- | --- | --- |
| 0.13 | 0.75 | 0.13 | 0.83 | 0.08 | 0.23 | 0.8 | – | – | – | – | – | – | – | – | – | – | – | – | CC(=O)Oc1cc2c(s1)CCN(C(C(=O)C1CC1)c1ccccc1F)C2 (centres undefined) [PRASUGREL] |
| – | – | – | – | – | – | – | 80.4 | 42.7 | 9.6 | 89.2 | 26 | 20.6 | 1.2 | 247 | 18.5 | 1.1 | 379.9 | 49.8 | O=C1C=C2CN(C(C(=O)C3CC3)c3ccccc3F)CCC2S1 (centres undefined) |

— ChEMBL document CHEMBL3526088, “The intestine as an important contributor to prasugrel active metabolite formation in vivo” (Drug Metab Dispos, 2011)
